# Test results: ChEMBL document CHEMBL3596177
# Calls of active or inactive are those of the source. The calls are words filed in the database; no cut-off is given here.
# Key:
# [1] = Inhibition of Mycobacterium tuberculosis protein tyrosine phosphatase B expressed in Escherichia coli BL21/DE using pNPP substrate by spectrophotometry
# Summary of the method: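 His-tagged mPTPB from pET28b in E. coli BL21/DE3, purified on Ni-NTA. The assay ran at 25°C in 50 mM 3,3-dimethylglutarate pH 7.0 with 1 mM EDTA, ionic strength 0.15 M (NaCl). Enzyme was added last, the reaction was quenched after 10 min with NaOH, and A405 was read. IC50 was fitted as AI/A0 = IC50/(IC50+[I]).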
# RAW264.7 [2] = assay: Inhibition of Mycobacterium tuberculosis protein tyrosine phosphatase B transfected in mouse RAW264.7 cells assessed as increase in ERK1/2 phosphorylation at 10 uM incubated for 1 hr followed by with IFNgamma stimulation for 1 hr by Western blotting method; assay type: cell-based
# Summary of the method: (§1)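 RAW264.7 mouse macrophages transfected with mPTPB, grown in DMEM with 10% FBS, penicillin/streptomycin, 37°C, 5% CO2. Cells were seeded at 4 x 10⁴ per well and treated next day with inhibitor for 1 h, then with IFN-γ (200 U/ml) for 1 h. They were washed with cold PBS and lysed on ice 30 min. Cleared lysates were Western blotted for phospho-Erk1/2 and phospho-Akt.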
# RAW264.7 [3] = assay: Inhibition of Mycobacterium tuberculosis protein tyrosine phosphatase B transfected in mouse RAW264.7 cells assessed as reduction in AKT phosphorylation at 10 uM incubated for 1 hr followed by with IFNgamma stimulation for 1 hr by Western blotting method; assay type: cell-based; summary of the method: as §1
# [4] = Non-competitive inhibition of Mycobacterium tuberculosis protein tyrosine phosphatase B expressed in Escherichia coli BL21/DE using pNPP substrate by spectrophotometry based Lineweaver-Burk plot analysis
# RAW264.7 [5] = assay: Inhibition of Mycobacterium tuberculosis protein tyrosine phosphatase B transfected in mouse RAW264.7 cells assessed as increase in ERK1/2 phosphorylation at 5 and 10 uM incubated for 1 hr followed by with IFNgamma stimulation for 1 hr by Western blotting method; assay type: cell-based; summary of the method: as §1
# RAW264.7 [6] = assay: Inhibition of Mycobacterium tuberculosis protein tyrosine phosphatase B transfected in mouse RAW264.7 cells assessed as reduction in AKT phosphorylation at 5 and 10 uM incubated for 1 hr followed by with IFNgamma stimulation for 1 hr by Western blotting method; assay type: cell-based; summary of the method: as §1
# [7] = target: T1, Tyrosine-protein phosphatase non-receptor type 1 (Homo sapiens, UniProt P18031); assay: Inhibition of human PTP1B using pNPP substrate by spectrophotometry
# T1 sequence (P18031 whole entry): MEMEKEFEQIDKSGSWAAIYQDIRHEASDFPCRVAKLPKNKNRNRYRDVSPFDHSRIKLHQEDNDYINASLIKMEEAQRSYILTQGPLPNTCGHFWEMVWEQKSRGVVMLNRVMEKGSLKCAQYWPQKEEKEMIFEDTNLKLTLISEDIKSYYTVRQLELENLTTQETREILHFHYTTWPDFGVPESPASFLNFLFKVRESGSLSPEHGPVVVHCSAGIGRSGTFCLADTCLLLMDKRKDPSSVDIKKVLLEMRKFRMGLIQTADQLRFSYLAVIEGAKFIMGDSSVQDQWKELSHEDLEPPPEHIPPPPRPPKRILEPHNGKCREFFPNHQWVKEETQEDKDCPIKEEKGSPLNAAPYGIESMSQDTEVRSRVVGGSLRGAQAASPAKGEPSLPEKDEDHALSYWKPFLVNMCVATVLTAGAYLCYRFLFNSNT
# [8] = target: T2, Tyrosine-protein phosphatase non-receptor type 11 (Homo sapiens, UniProt Q06124); assay: Inhibition of human SHP2 using pNPP substrate by spectrophotometry
# T2 sequence (Q06124 whole entry): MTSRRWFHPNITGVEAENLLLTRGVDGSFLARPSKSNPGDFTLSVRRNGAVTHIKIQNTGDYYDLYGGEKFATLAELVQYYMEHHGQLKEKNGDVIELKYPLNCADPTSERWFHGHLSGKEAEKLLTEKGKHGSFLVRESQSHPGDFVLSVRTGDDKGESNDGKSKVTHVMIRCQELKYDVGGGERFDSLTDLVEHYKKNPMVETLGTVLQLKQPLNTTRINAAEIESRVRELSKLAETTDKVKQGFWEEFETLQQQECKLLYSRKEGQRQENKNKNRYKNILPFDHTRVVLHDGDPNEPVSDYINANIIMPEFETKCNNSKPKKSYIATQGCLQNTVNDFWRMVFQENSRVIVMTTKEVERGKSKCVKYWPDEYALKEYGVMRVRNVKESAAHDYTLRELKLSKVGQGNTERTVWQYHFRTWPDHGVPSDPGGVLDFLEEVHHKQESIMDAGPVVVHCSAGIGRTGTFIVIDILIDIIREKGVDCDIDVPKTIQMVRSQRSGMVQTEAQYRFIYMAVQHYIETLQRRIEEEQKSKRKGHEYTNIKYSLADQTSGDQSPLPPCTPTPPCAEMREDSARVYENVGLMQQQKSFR
# [9] = target: Tyrosine-protein phosphatase non-receptor type 6 (Homo sapiens, UniProt P29350); assay: Inhibition of human SHP1 using pNPP substrate by spectrophotometry
# [10] = target: T3, Tyrosine-protein phosphatase non-receptor type 9 (Homo sapiens, UniProt P43378); assay: Inhibition of human PTP-Meg2 using pNPP substrate by spectrophotometry
# T3 sequence (P43378 whole entry): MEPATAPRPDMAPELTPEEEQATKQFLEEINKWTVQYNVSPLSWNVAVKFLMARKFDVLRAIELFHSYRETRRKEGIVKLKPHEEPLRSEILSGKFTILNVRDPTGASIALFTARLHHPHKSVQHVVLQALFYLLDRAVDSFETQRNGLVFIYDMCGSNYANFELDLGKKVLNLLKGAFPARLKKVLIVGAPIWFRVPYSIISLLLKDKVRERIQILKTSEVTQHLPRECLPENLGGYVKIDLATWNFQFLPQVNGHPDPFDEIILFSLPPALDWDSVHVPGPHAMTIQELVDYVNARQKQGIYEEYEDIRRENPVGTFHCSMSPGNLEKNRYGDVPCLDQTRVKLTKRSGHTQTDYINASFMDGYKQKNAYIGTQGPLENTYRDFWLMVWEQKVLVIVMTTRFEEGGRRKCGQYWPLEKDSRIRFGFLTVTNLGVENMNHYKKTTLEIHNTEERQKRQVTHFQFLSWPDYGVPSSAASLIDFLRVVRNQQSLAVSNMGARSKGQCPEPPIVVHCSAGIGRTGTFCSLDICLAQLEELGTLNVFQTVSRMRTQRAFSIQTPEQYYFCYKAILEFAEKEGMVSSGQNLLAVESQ
# [11] = target: T4, Receptor-type tyrosine-protein phosphatase C (Homo sapiens, UniProt P08575); assay: Inhibition of human CD45 using pNPP substrate by spectrophotometry
# T4 sequence (P08575 whole entry): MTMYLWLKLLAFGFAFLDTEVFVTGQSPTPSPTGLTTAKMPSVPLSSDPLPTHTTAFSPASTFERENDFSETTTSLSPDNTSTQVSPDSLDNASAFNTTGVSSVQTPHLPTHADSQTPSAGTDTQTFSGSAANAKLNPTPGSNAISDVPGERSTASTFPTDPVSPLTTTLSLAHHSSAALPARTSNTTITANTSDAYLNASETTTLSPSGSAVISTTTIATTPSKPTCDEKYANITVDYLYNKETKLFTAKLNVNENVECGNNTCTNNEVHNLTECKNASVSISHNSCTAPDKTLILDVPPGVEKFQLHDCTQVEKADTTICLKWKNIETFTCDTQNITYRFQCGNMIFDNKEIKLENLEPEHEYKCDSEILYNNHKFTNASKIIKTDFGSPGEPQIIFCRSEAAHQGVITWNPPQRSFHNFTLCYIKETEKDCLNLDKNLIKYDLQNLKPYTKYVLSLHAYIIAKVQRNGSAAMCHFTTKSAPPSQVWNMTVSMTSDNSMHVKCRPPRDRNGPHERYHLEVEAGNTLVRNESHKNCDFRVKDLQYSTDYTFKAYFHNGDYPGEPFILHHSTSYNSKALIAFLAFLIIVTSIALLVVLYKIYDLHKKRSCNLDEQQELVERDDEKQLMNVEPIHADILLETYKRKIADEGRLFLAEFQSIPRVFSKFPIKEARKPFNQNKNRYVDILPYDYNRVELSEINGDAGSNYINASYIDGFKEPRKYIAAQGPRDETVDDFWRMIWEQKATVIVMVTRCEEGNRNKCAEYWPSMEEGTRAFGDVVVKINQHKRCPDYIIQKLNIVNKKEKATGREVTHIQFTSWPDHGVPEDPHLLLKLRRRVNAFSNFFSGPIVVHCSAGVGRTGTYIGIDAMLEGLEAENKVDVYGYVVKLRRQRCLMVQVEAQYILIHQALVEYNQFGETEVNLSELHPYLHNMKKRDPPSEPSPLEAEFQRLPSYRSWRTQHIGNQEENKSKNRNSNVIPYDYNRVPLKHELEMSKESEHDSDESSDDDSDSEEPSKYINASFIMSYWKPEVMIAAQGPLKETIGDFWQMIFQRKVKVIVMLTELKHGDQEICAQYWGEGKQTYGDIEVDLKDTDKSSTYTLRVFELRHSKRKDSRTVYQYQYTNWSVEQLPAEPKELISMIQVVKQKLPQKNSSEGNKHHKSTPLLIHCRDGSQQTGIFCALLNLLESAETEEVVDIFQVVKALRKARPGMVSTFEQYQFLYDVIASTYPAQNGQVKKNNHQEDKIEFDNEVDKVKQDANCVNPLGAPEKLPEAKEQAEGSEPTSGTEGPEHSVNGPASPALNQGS
# [12] = target: Receptor-type tyrosine-protein phosphatase epsilon (Homo sapiens, UniProt P23469); assay: Inhibition of human PTPepsilon using pNPP substrate by spectrophotometry
# [13] = target: Dual specificity protein phosphatase 3 (Homo sapiens, UniProt P51452); assay: Inhibition of human VHR using pNPP substrate by spectrophotometry
# Laforin = target: T5, Laforin (Homo sapiens, UniProt O95278); assay: Inhibition of human laforin using pNPP substrate by spectrophotometry
# T5 sequence (O95278 whole entry): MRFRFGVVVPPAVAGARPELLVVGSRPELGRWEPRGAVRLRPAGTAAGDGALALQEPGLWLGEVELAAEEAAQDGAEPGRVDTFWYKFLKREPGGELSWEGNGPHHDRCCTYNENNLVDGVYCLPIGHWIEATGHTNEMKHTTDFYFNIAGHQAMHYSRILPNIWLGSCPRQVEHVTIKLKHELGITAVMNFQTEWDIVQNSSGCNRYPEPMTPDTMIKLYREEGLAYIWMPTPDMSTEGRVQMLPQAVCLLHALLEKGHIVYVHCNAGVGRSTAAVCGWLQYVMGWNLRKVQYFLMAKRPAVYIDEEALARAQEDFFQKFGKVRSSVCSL
# [14] = Selectivity index, ratio of IC50 for human PTP1B to IC50 for Mycobacterium tuberculosis protein tyrosine phosphatase B
# [15] = Selectivity index, ratio of IC50 for human SHP2 to IC50 for Mycobacterium tuberculosis protein tyrosine phosphatase B
# [16] = Selectivity index, ratio of IC50 for human SHP1 to IC50 for Mycobacterium tuberculosis protein tyrosine phosphatase B
# [17] = Selectivity index, ratio of IC50 for human PTP-Meg2 to IC50 for Mycobacterium tuberculosis protein tyrosine phosphatase B
# [18] = Selectivity index, ratio of IC50 for human CD45 to IC50 for Mycobacterium tuberculosis protein tyrosine phosphatase B
# [19] = Selectivity index, ratio of IC50 for human PTPepsilon to IC50 for Mycobacterium tuberculosis protein tyrosine phosphatase B
# [20] = Selectivity index, ratio of IC50 for human VHR to IC50 for Mycobacterium tuberculosis protein tyrosine phosphatase B
# [21] = Selectivity index, ratio of IC50 for human laforin to IC50 for Mycobacterium tuberculosis protein tyrosine phosphatase B
# Sequence of Dual specificity protein phosphatase 3 (P51452 whole entry): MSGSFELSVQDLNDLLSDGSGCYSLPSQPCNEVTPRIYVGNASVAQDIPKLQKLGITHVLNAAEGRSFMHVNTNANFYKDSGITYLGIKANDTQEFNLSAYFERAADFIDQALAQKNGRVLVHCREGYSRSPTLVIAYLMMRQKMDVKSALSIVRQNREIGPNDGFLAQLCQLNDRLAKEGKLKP
# Sequence of Tyrosine-protein phosphatase non-receptor type 6 (P29350 whole entry): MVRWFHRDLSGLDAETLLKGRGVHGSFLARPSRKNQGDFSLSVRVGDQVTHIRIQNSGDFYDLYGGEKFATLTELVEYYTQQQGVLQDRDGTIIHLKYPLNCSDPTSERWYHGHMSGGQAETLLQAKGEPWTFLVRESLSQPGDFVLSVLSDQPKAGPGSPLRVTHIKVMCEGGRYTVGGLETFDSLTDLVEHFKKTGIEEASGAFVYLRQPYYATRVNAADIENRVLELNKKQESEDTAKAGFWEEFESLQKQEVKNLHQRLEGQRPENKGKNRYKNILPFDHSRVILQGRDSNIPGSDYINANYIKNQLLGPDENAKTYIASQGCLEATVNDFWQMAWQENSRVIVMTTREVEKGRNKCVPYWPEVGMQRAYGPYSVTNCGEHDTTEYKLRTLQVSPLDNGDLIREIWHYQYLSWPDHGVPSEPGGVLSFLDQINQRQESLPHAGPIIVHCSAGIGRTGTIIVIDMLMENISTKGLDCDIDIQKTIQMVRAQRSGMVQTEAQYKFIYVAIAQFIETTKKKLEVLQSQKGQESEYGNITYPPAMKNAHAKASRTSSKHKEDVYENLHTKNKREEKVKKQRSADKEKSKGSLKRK
# Sequence of Receptor-type tyrosine-protein phosphatase epsilon (P23469 whole entry): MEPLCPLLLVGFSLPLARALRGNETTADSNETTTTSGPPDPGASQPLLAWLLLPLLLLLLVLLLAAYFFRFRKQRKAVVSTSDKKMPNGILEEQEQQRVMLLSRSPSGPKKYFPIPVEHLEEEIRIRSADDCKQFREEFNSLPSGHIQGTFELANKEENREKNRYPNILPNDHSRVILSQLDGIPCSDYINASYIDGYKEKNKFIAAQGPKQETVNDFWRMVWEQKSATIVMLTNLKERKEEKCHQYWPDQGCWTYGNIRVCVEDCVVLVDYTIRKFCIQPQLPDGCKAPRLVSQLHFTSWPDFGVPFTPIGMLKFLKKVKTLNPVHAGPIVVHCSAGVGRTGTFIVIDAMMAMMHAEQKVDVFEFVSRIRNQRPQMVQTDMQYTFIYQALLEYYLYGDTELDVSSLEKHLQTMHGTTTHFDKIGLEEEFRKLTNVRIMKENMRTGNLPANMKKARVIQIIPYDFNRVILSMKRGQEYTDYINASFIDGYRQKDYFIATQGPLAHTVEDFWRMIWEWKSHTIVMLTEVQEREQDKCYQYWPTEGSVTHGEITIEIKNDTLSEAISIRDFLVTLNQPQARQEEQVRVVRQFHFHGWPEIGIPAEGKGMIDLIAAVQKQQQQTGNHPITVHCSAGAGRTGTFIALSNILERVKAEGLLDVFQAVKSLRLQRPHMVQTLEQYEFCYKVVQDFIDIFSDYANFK
structure (smiles),measurement,setting,value
O=C(O)c1cc2sc(Nc3ccc(F)cc3)nc2cc1O,IC50,[1],65 µM
O=C(O)c1cc2sc(Nc3ccc([N+](=O)[O-])cc3)nc2cc1O,IC50,[1],50 µM
O=C(O)c1ccc2nc(Nc3ccccc3)sc2c1O,IC50,[1],71 µM
O=C(O)c1cc2sc(Nc3ccccc3Cl)nc2cc1O,IC50,[1],30 µM
CC(C)(C)c1ccc(Nc2nc3cc(O)c(C(=O)O)cc3s2)cc1,IC50,[1],41 µM
Cc1ccccc1Nc1nc2cc(O)c(C(=O)O)cc2s1,IC50,[1],31 µM
O=C1COc2cc(O)c(C(=O)O)cc2N1,IC50,[1],> 100 µM
CCNc1nc2cc(C(=O)O)c(O)cc2o1,IC50,[1],> 100 µM
O=C(O)c1cc2sc(Nc3ccccc3)nc2cc1O,IC50,[1],25 µM
same,inhibition,RAW264.7 [2],inactive
same,inhibition,RAW264.7 [3],inactive
O=C(O)c1cc2sc(Nc3ccc(Cl)cc3Cl)nc2cc1O,IC50,[1],5 µM
O=C(O)c1cc2sc(Nc3cccc(Br)c3)nc2cc1O,IC50,[1],2 µM
same,Ki,[4],1.5 µM
same,inhibition,RAW264.7 [5],Dose-dependent effect
same,inhibition,RAW264.7 [6],Dose-dependent effect
same,IC50,[7],65 µM
same,IC50,[8],50 µM
same,IC50,[9],78 µM
same,IC50,[10],69 µM
same,IC50,[11],> 100 µM
same,IC50,[12],> 400 µM
same,IC50,[13],43 µM
same,IC50,Laforin,56 µM
same,Ratio IC50,[14],> 20
same,Ratio IC50,[15],> 20
same,Ratio IC50,[16],> 20
same,Ratio IC50,[17],> 20
same,Ratio IC50,[18],> 20
same,Ratio IC50,[19],> 20
same,Ratio IC50,[20],> 20
same,Ratio IC50,[21],> 20
O=C(O)c1cc2sc(Nc3cccc4ccccc34)nc2cc1O,IC50,[1],60 µM
O=C(O)c1cc2sc(Nc3cccc(Cl)c3)nc2cc1O,IC50,[1],21 µM
O=C(O)CN1CC(=O)Oc2cc(O)c(C(=O)O)cc21,IC50,[1],> 100 µM
O=C(O)c1cc2[nH]c(=O)oc2cc1O,IC50,[1],> 100 µM
O=C(O)c1cc2[nH]c(-c3ccccc3)nc2cc1O,IC50,[1],32 µM
O=C(O)c1cc2sc(Nc3ccc(Cl)cc3)nc2cc1O,IC50,[1],13 µM
Cc1cccc(Nc2nc3cc(O)c(C(=O)O)cc3s2)c1,IC50,[1],15 µM
O=C(O)c1cc2nc(-c3ccccc3)oc2cc1O,IC50,[1],27 µM
O=C(O)c1cc2nc(NCc3ccccc3)oc2cc1O,IC50,[1],> 100 µM
